Calls of active or inactive are those of the source. The rule behind the calls is not given here.
Experiments:
Format in all cases: functional
Homo sapiens [1] = organism: Homo sapiens; test: Induction of HO-1 expression in HAEC at 3 uM after 4 hrs by qPCR analysis
How it was run: (§1)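 Cultured HAECs, switched overnight to M199/10% FBS, exposed for 4 h to 3 μM lipid in M199 with 1% FBS, duplicate/replicate wells. Cells scraped, mRNA quantified by qPCR with GAPDH normalization; fold change of treated over untreated cells.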

Homo sapiens [2] = organism: Homo sapiens; test: Induction of IL-8 protein expression in HAEC at 0.75 to 1.5 uM after 4 hrs by ELISA
How it was run: (§2)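 HAECs kept overnight in M199 with 10% FBS, then left untreated or given increasing EI concentrations for 4 h in M199 with 1% FBS, triplicate wells. IL-8 and MCP-1 in the collected medium quantified by ELISA. Significance versus untreated control by Student t test.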

Homo sapiens [3] = organism: Homo sapiens; test: Induction of VCAM-1 expression in HAEC at 3 uM after 4 hrs by microarray assay relative to control
How it was run: (§3)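 Microarray on RNA from duplicate HAEC wells given 3 μM EI4 or 6 μM PEIPC in M199 with 1% FBS for 4 h, or left untreated. Probes with detection p < 0.001 retained. Fold change is mean treated probe level over mean control probe level. Genes counted as regulated at ≥1.2-fold.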

Homo sapiens [4] = organism: Homo sapiens; test: Inhibition of IL-1beta-induced MCP-1 protein expression in HAEC at 3 uM co-treated with IL-1beta measured after 4 hrs by ELISA
How it was run: (§4)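 HAECs preincubated 1 h with 3 μM EI4, then given 20 ng/mL IL-1β plus EI for 4 h. MCP-1 in the medium measured by ELISA and compared with IL-1β alone; significance by p value.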

Homo sapiens [5] = organism: Homo sapiens; test: Induction of ATF-3 expression in HAEC at 3 uM after 4 hrs by qPCR analysis; how it was run: as §1
Homo sapiens [6] = organism: Homo sapiens; test: Induction of CXCL6 expression in HAEC at 3 uM after 4 hrs by microarray assay relative to control; how it was run: as §3
Homo sapiens [7] = organism: Homo sapiens; test: Inhibition of IL-1beta-induced ICAM-1 mRNA expression in HAEC at 3 uM treated 1 hr before IL-1beta stimulation measured after 4 hrs by qPCR analysis
How it was run: (§5)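 RNA measured by qPCR. HAECs preincubated 1 h with 3 μM EI4, then exposed 4 h to 20 ng/mL IL-1β with EI still present. Value reported as percent reduction of the IL-1β-induced fold change.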

Homo sapiens [8] = organism: Homo sapiens; test: Inhibition of IL-1beta-induced CXCL6 mRNA expression in HAEC at 3 uM treated 1 hr before IL-1beta stimulation measured after 4 hrs by qPCR analysis; how it was run: as §5
Homo sapiens [9] = organism: Homo sapiens; test: Inhibition of IL-1beta-induced MCP-1 mRNA expression in HAEC at 3 uM treated 1 hr before IL-1beta stimulation measured after 4 hrs by qPCR analysis; how it was run: as §5
Homo sapiens [10] = organism: Homo sapiens; test: Inhibition of IL-1beta-induced CXCL1 mRNA expression in HAEC at 3 uM treated 1 hr before IL-1beta stimulation measured after 4 hrs by qPCR analysis; how it was run: as §5
Homo sapiens [11] = organism: Homo sapiens; test: Induction of ICAM-1 expression in HAEC at 3 uM after 4 hrs by microarray assay relative to control; how it was run: as §3
Homo sapiens [12] = organism: Homo sapiens; test: Induction of MCP1 expression in HAEC at 3 uM after 4 hrs by microarray assay relative to control; how it was run: as §3
Homo sapiens [13] = organism: Homo sapiens; test: Inhibition of IL-1beta-induced E-selectin mRNA expression in HAEC at 3 uM treated 1 hr before IL-1beta stimulation measured after 4 hrs by qPCR analysis; how it was run: as §5
Homo sapiens [14] = organism: Homo sapiens; test: Induction of E-selectin expression in HAEC at 3 uM after 4 hrs by microarray assay relative to control; how it was run: as §3
Homo sapiens [15] = organism: Homo sapiens; test: Induction of NfKB1A expression in HAEC at 3 uM after 4 hrs by microarray assay relative to control; how it was run: as §3
Homo sapiens [16] = organism: Homo sapiens; test: Induction of MCP1 expression in HAEC at 3 uM after 4 hrs by qPCR analysis; how it was run: as §1
Homo sapiens [17] = organism: Homo sapiens; test: Induction of IL-8 expression in HAEC at 3 uM after 4 hrs by qPCR analysis; how it was run: as §1
Homo sapiens [18] = organism: Homo sapiens; test: Inhibition of IL-1beta-induced MCP-1 protein expression in HAEC at 3 uM treated 1 hr before IL-1beta stimulation measured after 4 hrs by ELISA; how it was run: as §4
Homo sapiens [19] = organism: Homo sapiens; test: Induction of IL-8 expression in HAEC at 3 uM after 4 hrs by microarray assay relative to control; how it was run: as §3
Homo sapiens [20] = organism: Homo sapiens; test: Inhibition of IL-1beta-induced VCAM-1 mRNA expression in HAEC at 3 uM treated 1 hr before IL-1beta stimulation measured after 4 hrs by qPCR analysis; how it was run: as §5
[21] = Decrease of IL-8 protein expression in HAEC at 6 uM after 4 hrs by ELISA; settings: Homo sapiens; how it was run: as §2
Homo sapiens [22] = organism: Homo sapiens; test: Induction of HSP1A1 expression in HAEC at 3 uM after 4 hrs by qPCR analysis
[23] = Decrease of MCP-1 protein expression in HAEC at 6 uM after 4 hrs by ELISA; settings: Homo sapiens; how it was run: as §2
Homo sapiens [24] = organism: Homo sapiens; test: Induction of RelB expression in HAEC at 3 uM after 4 hrs by microarray assay relative to control; how it was run: as §3
Homo sapiens [25] = organism: Homo sapiens; test: Inhibition of IL-1beta-induced IL-6 mRNA expression in HAEC at 3 uM treated 1 hr before IL-1beta stimulation measured after 4 hrs by qPCR analysis; how it was run: as §5
Homo sapiens [26] = organism: Homo sapiens; test: Induction of CXCL1 expression in HAEC at 3 uM after 4 hrs by microarray assay relative to control; how it was run: as §3
Homo sapiens [27] = organism: Homo sapiens; test: Induction of IL-6 expression in HAEC at 3 uM after 4 hrs by microarray assay relative to control; how it was run: as §3
Homo sapiens [28] = organism: Homo sapiens; test: Induction of CXCL1 expression in HAEC at 6 uM after 4 hrs by microarray assay relative to control; how it was run: as §3
Homo sapiens [29] = organism: Homo sapiens; test: Induction of ICAM-1 expression in HAEC at 6 uM after 4 hrs by microarray assay relative to control; how it was run: as §3
Homo sapiens [30] = organism: Homo sapiens; test: Induction of E-selectin expression in HAEC at 6 uM after 4 hrs by qPCR analysis relative to control
Homo sapiens [31] = organism: Homo sapiens; test: Induction of IL-6 expression in HAEC at 6 uM after 4 hrs by microarray assay relative to control; how it was run: as §3
Homo sapiens [32] = organism: Homo sapiens; test: Induction of RelB expression in HAEC at 6 uM after 4 hrs by microarray assay relative to control; how it was run: as §3
Homo sapiens [33] = organism: Homo sapiens; test: Induction of IL-8 expression in HAEC at 6 uM after 4 hrs by microarray assay relative to control; how it was run: as §3
Homo sapiens [34] = organism: Homo sapiens; test: Induction of CXCL6 expression in HAEC at 6 uM after 4 hrs by microarray assay relative to control; how it was run: as §3
Homo sapiens [35] = organism: Homo sapiens; test: Induction of MCP1 expression in HAEC at 6 uM after 4 hrs by microarray assay relative to control; how it was run: as §3
Homo sapiens [36] = organism: Homo sapiens; test: Induction of NfKB1A expression in HAEC at 6 uM after 4 hrs by microarray assay relative to control; how it was run: as §3
Homo sapiens [37] = organism: Homo sapiens; test: Induction of VCAM-1 expression in HAEC at 6 uM after 4 hrs by microarray assay relative to control; how it was run: as §3

With `CCCCC/C=C\C[C@@H]1/C(=C\[C@H]2O[C@@H]2CCCC(=O)O)C(=O)C[C@H]1O` the Activity (Homo sapiens [1]) was “Active”, the Activity (Homo sapiens [2]) was “Active” and the fold change (FC) (Homo sapiens [3]) was 0.27. For the same compound, the inhibition (Homo sapiens [4]) was “Active”, the Activity (Homo sapiens [5]) was “Active” and the fold change (FC) (Homo sapiens [6]) was 0.59. The inhibition (Homo sapiens [7]) was 52.3%, the inhibition (Homo sapiens [8]) was 87.6% and the inhibition (Homo sapiens [9]) was 79.6%. The inhibition (Homo sapiens [10]) was 53.4%, the fold change (FC) (Homo sapiens [11]) was 0.75 and the fold change (FC) (Homo sapiens [12]) was 0.2. The inhibition (Homo sapiens [13]) was 69.5%, the fold change (FC) (Homo sapiens [14]) was 0.21 and the fold change (FC) (Homo sapiens [15]) was 0.79. The Activity (Homo sapiens [16]) was “Active”, the Activity (Homo sapiens [17]) was “Active” and the inhibition (Homo sapiens [18]) was “Active”. The fold change (FC) (Homo sapiens [19]) was 3, the inhibition (Homo sapiens [20]) was 92.1% and the Activity [21] was “Active”. For the same compound, the Activity (Homo sapiens [22]) was “Active”, the Activity [23] was “Active” and the fold change (FC) (Homo sapiens [24]) was 0.8. For the same compound, the inhibition (Homo sapiens [25]) was 76%, the fold change (FC) (Homo sapiens [26]) was 1.3 and the fold change (FC) (Homo sapiens [27]) was 0.6.

With `CCCCC/C=C\C[C@@H]1/C(=C\C2O[C@@H]2CCCC(=O)O)C(=O)CC1O` (single isomer, unassigned) the Activity (Homo sapiens [1]) was “Active”, the Activity (Homo sapiens [5]) was “Active” and the Activity (Homo sapiens [17]) was “Active”. The Activity (Homo sapiens [22]) was “Active”.

With `CCCCC/C=C\CC1/C(=C\C2OC2CCCC(=O)OC(COC(=O)CCCCCCCCCCCCCCC)COP(=O)([O-])OCC[N+](C)(C)C)C(=O)CC1O` (stereo not drawn) the Activity (Homo sapiens [1]) was “Active”, the fold change (FC) (Homo sapiens [28]) was 4.8 and the fold change (FC) (Homo sapiens [29]) was 2.3. The Activity (Homo sapiens [5]) was “Active”, the fold change (FC) (Homo sapiens [30]) was 2.38 and the fold change (FC) (Homo sapiens [31]) was 2.2. For the same compound, the fold change (FC) (Homo sapiens [32]) was 4.2, the Activity (Homo sapiens [16]) was “Active” and the fold change (FC) (Homo sapiens [33]) was 17. The fold change (FC) (Homo sapiens [34]) was 1.4, the fold change (FC) (Homo sapiens [35]) was 13 and the fold change (FC) (Homo sapiens [36]) was 4. It also gave a fold change (FC) (Homo sapiens [37]) of 1.2.

For `CCCCC/C=C\C[C@H]1/C(=C\[C@@H]2O[C@H]2CCCC(=O)O)C(=O)C[C@@H]1O`, the Activity (Homo sapiens [1]) was “Active”, the Activity (Homo sapiens [5]) was “Active” and the Activity (Homo sapiens [16]) was “Active”. For the same compound, the Activity (Homo sapiens [17]) was “Active” and the Activity (Homo sapiens [22]) was “Active”.

For `CCCCC/C=C\C[C@H]1/C(=C\[C@@H]2O[C@H]2CCCC(=O)O)C(=O)C[C@H]1O`, the Activity (Homo sapiens [1]) was “Active”, the Activity (Homo sapiens [5]) was “Active” and the Activity (Homo sapiens [17]) was “Active”. The Activity (Homo sapiens [22]) was “Active”.
